# Measurements reported in PubChem BioAssay.
# Calls of active or inactive are those of the source.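 The calls were made as follows, unless noted: active = viability at or under a set limit in both replicates, limit being median viability minus 3 SD (cut at about 48% in these data, passing the limit was not always enough); inconclusive = at or under the limit in just one replicate; inactive = at or above the limit in both replicates.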
# Tests used:
# [1] = Her2 expression decrease, cell viability multiplex – SKBR3 breast tumor cells, AlphaScreen, ATP viability, primary screen (AID 461;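 active = Her2 level under about 52% in both replicate screens, with viability over 70% of control, limit read from the data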;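 as to Her2 level: lower value means less Her2 protein in the cells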;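 as to viability: percent of carrier control wells set as 100% viability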); settings: SKBR3 Her2 protein level, 18-24 h, measured here: SKBR3 viability, ATP luminescence, at 10 µM
# [2] = molecular target: Receptor tyrosine-protein kinase erbB-2 (Homo sapiens) (UniProt P04626); experiment: as above; settings: 18-24 h, at 10 µM, stronger effect = lower value
# [3] = reduced viability of SK-BR-3 breast cancer cells – cell-based, 24 h, human, pilot screen (AID 572;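 active = viability at or below 10% of carrier control in both of two separate runs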;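 also: compound exposure lasted between 18 and 24 h rather than exactly 24 h; 100% = carrier-treated control wells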); settings: SK-BR-3 viability, CellTiter-Glo luminescence, at 10 µM, stronger effect = lower value
# [4] = HUVEC growth inhibition – cell-based, human, primary screen (AID 575;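 active = viability at or below 30% in both replicate assays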;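 also: 100% = median of untreated cell wells with 0.1% DMSO on each plate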); settings: HUVEC proliferation, CellTiter-Glo luminescence, 72 h; at 10 µM; stronger effect = lower value
# Method in brief: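 Test system: primary human umbilical vein endothelial cells. Quantity: 1250 cells/well. Compound: single 10 µM dose, 0.1% DMSO, from 5x medium stock. Timing: 72 h treatment at 37 °C. Detection: ATP-based CellTiter-Glo luminescent read. Benchmarks: vehicle and MePR control wells. Format: 384-well plates coated with collagen.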
# [5] = H69AR cell proliferation blockers – human, duplicate replicates, primary screen (AID 580); settings: H69AR lung tumor cells viability, ATP luminescence, 72 h; at 10 µM; stronger effect = lower value;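 also: 100% = mean luminescence of untreated wells and 0% = no signal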
# [6] = MRP1 drug-resistance reversers in H69AR cells – cell-based, doxorubicin co-treatment, pilot screen (AID 601;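 active = viability loss from added drug above about 55%, and viability with drug at most 40%, in both replicates, limit read from the data, passing the limit was not always enough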); settings: CellTiter-Glo, 72 h, at 10 µM; for differential viability (reversal): stronger effect = higher value
# [7] = yeast transport mutant growth inhibition pilot in 384-well plates, post-Golgi transport modulator project (AID 636; in the data active = inhibition above about 31%); settings: absorbance 615 nm, about 18 h, stronger effect = higher value
# [8] = growth suppression of yeast trafficking mutant, preliminary HTS, modulators of trafficking downstream of Golgi apparatus project, 1536-format plate, OD 615 nm (AID 637; in the data active = inhibition above about 30%); settings: yeast transport mutant growth, absorbance 615 nm, 18 h; stronger effect = higher value
# [9] = H69AR cells + 2 uM doxorubicin, measured here: viability with 2 uM doxorubicin, stronger effect = lower value
# [10] = H69AR cells, compound alone cytotoxicity
# Chain of Receptor tyrosine-protein kinase erbB-2 (Homo sapiens) (P04626 whole entry, looked up): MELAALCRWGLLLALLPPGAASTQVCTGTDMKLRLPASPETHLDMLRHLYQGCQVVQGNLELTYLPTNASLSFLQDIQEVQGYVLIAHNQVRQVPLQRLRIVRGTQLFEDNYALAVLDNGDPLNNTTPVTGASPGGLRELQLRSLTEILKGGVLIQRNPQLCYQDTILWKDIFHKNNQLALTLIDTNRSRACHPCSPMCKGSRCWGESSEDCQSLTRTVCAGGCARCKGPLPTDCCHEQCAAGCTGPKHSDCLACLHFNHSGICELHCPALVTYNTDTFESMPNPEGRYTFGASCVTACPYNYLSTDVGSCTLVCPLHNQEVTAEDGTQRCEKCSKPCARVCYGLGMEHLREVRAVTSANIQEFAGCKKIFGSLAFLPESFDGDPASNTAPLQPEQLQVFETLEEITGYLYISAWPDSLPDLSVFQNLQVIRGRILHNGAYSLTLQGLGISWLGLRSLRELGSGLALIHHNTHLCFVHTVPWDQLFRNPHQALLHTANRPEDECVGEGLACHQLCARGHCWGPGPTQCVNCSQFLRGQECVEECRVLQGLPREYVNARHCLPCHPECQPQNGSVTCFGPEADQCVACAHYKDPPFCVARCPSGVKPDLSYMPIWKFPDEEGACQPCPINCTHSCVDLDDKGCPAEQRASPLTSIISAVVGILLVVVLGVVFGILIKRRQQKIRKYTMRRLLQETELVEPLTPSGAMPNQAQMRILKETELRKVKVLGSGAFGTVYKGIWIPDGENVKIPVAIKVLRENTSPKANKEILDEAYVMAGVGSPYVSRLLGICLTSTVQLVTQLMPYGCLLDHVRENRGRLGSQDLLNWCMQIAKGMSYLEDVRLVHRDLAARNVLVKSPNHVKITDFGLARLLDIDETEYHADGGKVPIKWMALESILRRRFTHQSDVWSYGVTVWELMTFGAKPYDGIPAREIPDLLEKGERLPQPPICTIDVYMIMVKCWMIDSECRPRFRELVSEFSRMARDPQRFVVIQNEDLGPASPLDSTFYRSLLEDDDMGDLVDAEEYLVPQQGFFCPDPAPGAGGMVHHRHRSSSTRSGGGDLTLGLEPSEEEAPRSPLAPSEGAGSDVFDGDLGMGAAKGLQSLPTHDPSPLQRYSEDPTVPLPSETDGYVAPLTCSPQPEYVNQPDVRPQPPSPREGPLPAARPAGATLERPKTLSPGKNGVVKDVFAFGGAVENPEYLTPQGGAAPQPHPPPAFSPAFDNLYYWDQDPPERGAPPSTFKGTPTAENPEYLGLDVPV
SMILES,viability [1] [%],Her2 level [2],viability [3],viability [4],viability [5],differential viability (reversal) ([6]; H69AR cells + 2 uM doxorubicin),"viability [6, 9] [%]","viability [6, 10] [%]",inhibition [7],inhibition [8]
COc1cccc(NC(=O)N2CCN(c3cccc(C)c3C)CC2)c1,102,72.5% (inactive),102% (inactive),68.5% (inactive),82.8% (inactive),-4.58% (inactive),87.4,82.8,1.82% (inactive),-3% (inactive)
CCOC(=O)CSc1nnc(-c2ccccc2OC)o1,116,96% (inactive),116% (inactive),80.2% (inactive),94.8% (inactive),-11% (inactive),106,94.8,-6.44% (inactive),-6.51% (inactive)
COC(=O)CC1C(=O)NCCN1C(=O)NC1CCCCC1 (stereo not given),94,114% (inactive),94% (inactive),104% (inactive),98.8% (inactive),7.06% (inactive),91.7,98.8,-9.59% (inactive),-6.98% (inactive)
O=C(OCn1nnc2ccccc2c1=O)C1CCN(S(=O)(=O)c2cccs2)CC1,97,133% (inactive),97% (inactive),97.7% (inactive),105% (inactive),1.22% (inactive),104,105,1.54% (inactive),-4.67% (inactive)
COc1ccc(OCC(=O)N2CCN(C(=O)c3cccs3)CC2)cc1,117,82.5% (inactive),117% (inactive),83.5% (inactive),87.4% (inactive),1.78% (inactive),85.6,87.4,-3.29% (inactive),-2.9% (inactive)
CCCCc1ccc(NC(=O)c2c(C)noc2C)cc1,105,94.5% (inactive),105% (inactive),96% (inactive),89.4% (inactive),0.065% (inactive),89.3,89.4,-3.68% (inactive),4.43% (inactive)
CCOc1cc(CN2CCN(C(=O)c3ccco3)CC2)ccc1OC,79.5,102% (inactive),79.5% (inactive),88.7% (inactive),89.5% (inactive),1.51% (inactive),87.9,89.5,-2.69% (inactive),0.83% (inactive)
COc1cccc(C(=O)Nc2ccc(N(C)C)cc2)c1OC,97,78.5% (inactive),97% (inactive),90% (inactive),90.9% (inactive),10.3% (inactive),80.5,90.9,-3.68% (inactive),-1.27% (inactive)
Cc1ccc(NCC(O)C(O)C(O)CO)cc1C (stereo not given),113,104% (inactive),113% (inactive),93.4% (inactive),94.3% (inactive),-2.34% (inactive),96.6,94.3,-6.93% (inactive),-8.1% (inactive)
COc1cc2c(cc1NC(=O)CN1CCN(S(=O)(=O)c3ccc(F)cc3)CC1)oc1ccccc12,93.5,105% (inactive),93.5% (inactive),66.4% (inactive),95.7% (inactive),1.29% (inactive),94.4,95.7,-2.37% (inactive),3.33% (inactive)
Cn1c(=O)c2c(ncn2CC(O)CNc2ccc(Cl)cc2)n(C)c1=O (stereo not given),91,103% (inactive),91% (inactive),79.6% (inactive),89.9% (inactive),0.365% (inactive),89.5,89.9,-0.53% (inactive),-5.71% (inactive)
CCOC(=O)N1CCN(c2c(N3CCN(c4ccccn4)CC3)c(=O)c2=O)CC1,104,103% (inactive),104% (inactive),95.4% (inactive),92.5% (inactive),9.85% (inactive),82.6,92.5,-2.67% (inactive),-2.79% (inactive)
O=C(OCC#CCSc1nc2ccccc2o1)c1ccco1,112,84% (inactive),112% (inactive),80.4% (inactive),80.4% (inactive),-1.78% (inactive),82.2,80.4,-6.67% (inactive),-7.7% (inactive)
COC(=O)CSc1nc2ncc(Cl)cc2[nH]1,101,92.5% (inactive),101% (inactive),89.3% (inactive),89.8% (inactive),1.08% (inactive),88.7,89.8,-5.06% (inactive),1.15% (inactive)
CCOc1cc(S(=O)(=O)N2CCC(Cc3ccccc3)CC2)c(OCC)cc1-n1cnnn1,77.5,102% (inactive),77.5% (inactive),90.7% (inactive),99.7% (inactive),32.5% (inactive),67.2,99.7,5.95% (inactive),-1.59% (inactive)
O=c1[nH]cnc2c1C1(CCCC1)Cc1ccccc1-2,95.5,90% (inactive),95.5% (inactive),93.1% (inactive),100% (inactive),11.5% (inactive),88.7,100,-0.26% (inactive),-0.5% (inactive)
CCSc1nnc(NC(=O)c2nn(C(C)C)c(=O)c3ccccc23)s1,99,77.5% (inactive),99% (inactive),81.5% (inactive),79.4% (inactive),-9.27% (inactive),88.7,79.4,-5.39% (inactive),-2% (inactive)
COc1ccc(OC)c(C2=NOC(C(=O)NCCN3CCOCC3)C2)c1 (stereo not given),107,89.5% (inactive),107% (inactive),102% (inactive),90.6% (inactive),5.3% (inactive),85.3,90.6,-1.18% (inactive),-3.27% (inactive)
O=C(Nc1ccc(N2CCOCC2)cc1)c1cc2ccccc2o1,99.5,117% (inactive),99.5% (inactive),109% (inactive),85.7% (inactive),3.15% (inactive),82.6,85.7,-0.26% (inactive),-10.8% (inactive)
CCOC(=O)C1=C(C)N=C2SC(C)C(=O)N2C1c1cccc(F)c1 (stereo not given),102,89.5% (inactive),102% (inactive),85.2% (inactive),87.5% (inactive),0.855% (inactive),86.7,87.5,-3.82% (inactive),1.13% (inactive)
CCOC(=O)C1CCN(c2nc3ccccc3nc2C(C#N)C(=O)OCCOC)CC1 (stereo not given),97,98% (inactive),97% (inactive),78.3% (inactive),79.4% (inactive),27.7% (inactive),51.7,79.4,-6.71% (inactive),0.16% (inactive)
Cc1ccccc1N(CC(=O)NCC1CCCO1)C(=O)C1(C)CC(=O)N=C2C=CC=CN21 (stereo not given),96,96.5% (inactive),96% (inactive),104% (inactive),98.7% (inactive),-1.7% (inactive),100,98.7,-1.05% (inactive),-10.5% (inactive)
Cc1cc(NC(=O)CSc2ccc(Cl)cc2)no1,88.5,114% (inactive),88.5% (inactive),91.3% (inactive),61% (inactive),-10.7% (inactive),71.7,61,-0.66% (inactive),22.3% (inactive)
Cc1nc2c(C(=O)O)cnn2c(C)c1Cc1ccccc1F,97.5,141% (inactive),97.5% (inactive),70.6% (inactive),87.4% (inactive),2.52% (inactive),84.8,87.4,1.84% (inactive),-8.33% (inactive)
CCOC(=O)c1nnn(CC(=O)Nc2cccc(F)c2)c1C(=O)OCC,112,95% (inactive),112% (inactive),100% (inactive),96.2% (inactive),3.89% (inactive),92.4,96.2,-1.04% (inactive),-6.35% (inactive)
CCSc1nc2ccccc2n1CC(N)=O,102,81% (inactive),102% (inactive),96.5% (inactive),88.8% (inactive),6.57% (inactive),82.2,88.8,-9.04% (inactive),1.9% (inactive)
CCOC(=O)/C(C#N)=C1\Nc2ccccc2N=C1N(CC(C)C)CC(C)C,80,104% (inactive),80% (inactive),86.2% (inactive),84.2% (inactive),-5.4% (inactive),89.6,84.2,-4.13% (inactive),-2.79% (inactive)
COc1nc(OC)nc(N2CCC(C(=O)NC3CCCCCC3)CC2)n1,95.5,102% (inactive),95.5% (inactive),104% (inactive),105% (inactive),4.45% (inactive),100,105,3.6% (inactive),-2.3% (inactive)
CC(C)NC(=O)CSc1nc2ccccc2n1-c1ccccc1,88.5,101% (inactive),88.5% (inactive),100% (inactive),84.3% (inactive),-8.05% (inactive),92.4,84.3,2.86% (inactive),-4.13% (inactive)
